The list is not random: actives were taken first. Their share in the collection is about 2.5%.
SUMO1 PPI mod – modulators of SUMO1 protein-protein interactions, primary screen, biochemical, uHTS | inhibition, % at 20 µM | 360,000 tested, 0.33% active | SUMO1 binding to a labelled peptide, TR-FRET, 1 h | AID 602429, 2012; in the data active = inhibition above about 37%
Target sequence (P63165 whole entry, looked up): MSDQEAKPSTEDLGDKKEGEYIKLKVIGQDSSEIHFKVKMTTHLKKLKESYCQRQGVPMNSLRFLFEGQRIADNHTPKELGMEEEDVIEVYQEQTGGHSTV
DNMT1 inh – human DNMT1 methyltransferase inhibitors, primary screen, biochemical, molecular beacon, fluorescence, HinP1I cleavage, uHTS | DNA (cytosine-5)-methyltransferase 1 (Homo sapiens), P26358 | inhibition (reported as % activation of signal), % at 10 µM | 360,000 tested, 0.83% active | AID 588458, 2011; in the data active = inhibition above about 50%
DSG3 Ab inh – inhibitors of pemphigus antibody binding to DSG3, primary screen, biochemical, bead-based, flow cytometry, scFv-GFP. Desmoglein-3 (Homo sapiens), P32926. DSG3-coupled beads, scFv-anti-DSG3-GFP binding; hits give low values. binding (percent of control), % at 10 µM. 310,000 tested, 0.48% active. AID 588358, 2011;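 active = binding more than 3 SD below its plate's average and above zero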;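 also: hits lower antibody fragment binding to DSG3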
UHRF1 binding – UHRF1 methylated DNA binding inhibitors, primary screen, counter-screen for MBD2 inhibitor project, biochemical, TR-FRET, human UHRF1, single concentration; E3 ubiquitin-protein ligase UHRF1 (Homo sapiens), Q96T88; UHRF1 binding to methylated oligo; inhibition, % at 4.4 µM; 370,000 tested, 0.75% active; in the data active = inhibition above about 21%;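 also: UHRF1 SRA domain binding a hemimethylated CpG hairpin DNA probe; 0% = median of test compound wells and 100% = reference inhibitor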
HCV NS3 hel inh – inhibitors of HCV NS3 helicase, primary screen, biochemical, Cy5 molecular beacon fluorescence; Hepatitis C virus NS3 helicase; NS3 helicase DNA unwinding; inhibition, % at 10.9 µM; 290,000 tested, 0.56% active; AID 1800, 2009;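 active = inhibition above the mean of all tested compounds plus 3 SD, set per campaign, cut at about 35% in these data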;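 also: 0% = DMSO wells and 100% = thioflavine S control wells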
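assay system = NS3 helicase fragment of HCV | buffer or medium = MOPS pH 6.5, MgCl2, DTT, Tween20, BSA | timing = 60 min unwinding reaction at 25 °C after ATP addition | signal = Cy5 beacon fluorescence read at start and 1 h | read-out basis = % inhibition of unwinding | control set = low DMSO, high thioflavine S at 110 µM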
MBD2 DNA inh – inhibitors of MBD2 binding to methylated DNA, primary screen, biochemical, TR-FRET, DNA-binding domain, human | Methyl-CpG-binding domain protein 2 (Homo sapiens), Q9UBB5 | MBD2 binding to methylated oligonucleotide | inhibition, % at 4.4 µM | 370,000 tested, 0.31% active | AID 686964, 2013; in the data active = inhibition above about 13%
Target sequence (Q9UBB5 whole entry, looked up, the tested form may be a part): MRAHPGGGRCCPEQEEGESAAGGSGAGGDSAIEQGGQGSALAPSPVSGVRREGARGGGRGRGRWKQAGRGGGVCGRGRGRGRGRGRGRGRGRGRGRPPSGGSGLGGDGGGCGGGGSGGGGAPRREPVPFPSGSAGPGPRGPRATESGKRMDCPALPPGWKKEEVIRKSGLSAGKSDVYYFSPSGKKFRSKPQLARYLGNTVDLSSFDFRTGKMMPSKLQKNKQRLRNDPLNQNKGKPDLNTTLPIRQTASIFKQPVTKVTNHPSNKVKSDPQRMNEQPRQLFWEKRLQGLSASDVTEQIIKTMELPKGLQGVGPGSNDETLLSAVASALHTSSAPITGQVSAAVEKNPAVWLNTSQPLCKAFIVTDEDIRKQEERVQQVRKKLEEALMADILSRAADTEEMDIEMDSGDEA
An asterisk follows results filed as active; . = not tested or not shown.

SMILES	SUMO1 PPI mod	DNMT1 inh	DSG3 Ab inh	UHRF1 binding	HCV NS3 hel inh	MBD2 DNA inh
Cc1ccccc1N(C(=O)c1snc(C(N)=O)c1N)C(C(=O)NC1CCCCC1)c1ccc(O)cc1 (stereo not given)	-5	-7	.	50*	-11	-6
Cc1nnc(SCC(=O)NCc2ccco2)n1Cc1ccccc1	0	0	110	0	1	-2
Cc1c(-c2ccc(Cl)cc2)oc(=O)c2c(N)n(-c3ccccc3)nc12	-2	54*	-17*	-1	-1	-4
O=C(N/N=C/c1cccnc1)c1cccc(NC(=O)c2ccc(Cl)cc2)c1	66*	-8	.	.	-3	.
c1ccc(Nc2nc(-c3ccccc3)ns2)cc1	-9	10	58*	-1	-6	-7
Cc1nn(Cc2nnc(SCC(=O)Nc3cccc(C(F)(F)F)c3)n2C)c(C)c1[N+](=O)[O-]	0	4	100	41*	1	0
COCCSc1nnc(NC(=O)c2ccc3c(c2)OCO3)s1	0	-9	104	69*	-7	0
O=C(Cn1sc2ccccc2c1=O)Nc1ccc(Cl)cc1	3	-3	72*	-2	.	1
COc1cc(OC)cc(C2C(C#N)=C(N)Oc3n[nH]c(-c4cccnc4)c32)c1 (stereo not given)	3	-5	85	-8	-5	-4
O=C(CN1C(=O)C2(OCCO2)c2ccccc21)c1ccc(Br)cc1	-2	2	95	.	-2	.
CCOc1ccc(C(=O)OCC(=O)Nc2cc(S(=O)(=O)N3CCOCC3)ccc2N2CCOCC2)cc1	-2	3	-19*	0	.	-1
COC(=O)c1cc2c(c3c4ccccc4n(S(=O)(=O)c4ccc(OC)cc4)c13)C(=O)N(Cc1ccc(C(F)(F)F)cc1)C2	.	.	.	1	.	0
Cc1ccc(N2C(=O)C3C4C=CC(CNC(=S)N5CCN(c6cccc(C)c6)C(C)C5)(O4)C3C2=O)cc1 (stereo not given)	-4	11	83*	-2	12	-8
CCOC(=O)c1sc2nc(C)nc(N3CCN(c4ncccn4)CC3)c2c1C	-10	-1	100	6	4	7
COC(=O)c1sc(S(=O)(=O)N2CCC(C)CC2)c(C(=O)OC)c1C	-3	9	.	24*	-1	-3
Cc1nc(N)sc1-c1csc(Nc2ncccn2)n1	93*	-21	-54*	-1	-11	3
O=C(COC(=O)c1ccc(S(=O)(=O)N2CCCCCC2)cc1)NCc1ccc(F)cc1	8	26	96	0	.	1
c1ccc2cc(CN3CCOCC3)ccc2c1	3	3	121	-1	3	4
Cc1cccc(NC(=O)c2ccccc2SCc2ccc(F)cc2)n1	3	2	107	-4	.	-2
CC(=O)Nc1ccc(NC(=S)NC(=O)c2ccc(-c3ccccc3)cc2)cc1	2	-3	71*	0	.	3
O=C(COC(=O)c1cc(=O)[nH]c2ccccc12)NC1CCCC1	-5	-1	103	30*	8	6
CCCC(C(=O)NCc1ccc(OC)cc1)N(Cc1ccco1)C(=O)c1snc(C(N)=O)c1N (stereo not given)	51*	-3	98	-3	-7	2
CN(C)S(=O)(=O)N1CCN(CC(=O)Nc2ccc(Br)cc2)CC1	-4	-5	99	22*	-3	5
CC(C)COc1ccc(C(=O)Nc2ccc(NC(=O)c3ccco3)c(Cl)c2)cc1	-2	7	104	-1	-15	-1
CC(=O)NN1C(=O)/C(=C\c2ccccc2)SC1=S	-3	0	107	-14	11	-6
SMILES	SUMO1 PPI mod	DNMT1 inh	DSG3 Ab inh	UHRF1 binding	HCV NS3 hel inh	MBD2 DNA inh
CCCCc1nc(Cl)c(C#N)c2c1CCCC2	3	3	89	38*	4	0
CCc1nnc(NC(=O)CSc2nncc(=O)n2N)s1	6	4	85*	-1	-7	-4
O=C1CS/C(=N/N=C/c2cccs2)N1Cc1ccc(F)cc1	-7	0	70*	1	-1	0
N#C/C(=C(/O)CN1CCN(c2ccccc2F)CC1)c1nc(-c2ccc(Cl)cc2)cs1	-1	-5	60*	6	8	-1
CCc1c(C)c2ccc(OCC(=O)OC(C)C)c(C)c2oc1=O	0	1	102	2	3	-2
O=C(NCCc1ccc(Cl)cc1)C12CC3CC(CC(O)(C3)C1)C2	-4	4	97	4	2	0
O=C(CSc1ccc(-c2cccs2)nn1)c1cccs1	-17	-2	98	23*	0	9
O=C(O)C1Nc2c(C(F)(F)F)ccc(Cl)c2C2C=CCC12 (stereo not given)	-2	7	103	-1	16	-5
Cc1ccc(C(=O)OCC(=O)Nc2ccc3c(c2)OCCO3)cc1C	0	-3	69*	1	.	-1
COC(=O)COc1ccc2oc(=O)cc(-c3cc4cccc(OC)c4o3)c2c1	40*	44	95	0	-4	1
O=C(O)c1c2c(nc3ccc(S(=O)(=O)N4CCC(C(=O)NC5CCCCCC5)CC4)cc13)CCCC2	42*	3	100	13	16	-3
OC(COc1ccc(Cl)cc1)CN1CCN(c2ccccn2)CC1 (stereo not given)	0	0	.	-3	.	1
COc1cccc(OC)c1C(=O)OCC(=O)NC(=O)NCc1ccccc1	-2	3	.	8	11	1
Cc1cc2cc(CNC(=O)Nc3cccc(Cl)c3)ccc2n1C	-45	69*	84	-2	-15	-2
Cc1ccc2oc(-c3ccc(NC(=O)CC(C)C)cc3)nc2c1	-2	16	-15*	0	-1	-2
CCOC(=O)CC1C(=O)NCCN1S(=O)(=O)c1ccc(Br)cc1 (stereo not given)	-2	1	81	2	13	0
Cc1cc(-c2ccccc2)c2c(=O)[nH][nH]c2n1	-1	7	121	49*	22	-2
